Tests used:
Serine protease 1 = target: T1, Serine protease 1 (Bos taurus, UniProt P00760); assay: Inhibitory potency was measured against bovine trypsin.
T1 sequence (P00760 whole entry): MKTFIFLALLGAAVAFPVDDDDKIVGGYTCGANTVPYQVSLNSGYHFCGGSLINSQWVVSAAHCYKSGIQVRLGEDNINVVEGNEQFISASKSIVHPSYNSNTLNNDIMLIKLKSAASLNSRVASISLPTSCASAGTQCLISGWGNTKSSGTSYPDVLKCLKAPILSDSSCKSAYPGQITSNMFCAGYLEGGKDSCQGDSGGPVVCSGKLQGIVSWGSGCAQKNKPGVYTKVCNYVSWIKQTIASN

Prothrombin = Prothrombin (Homo sapiens, UniProt P00734); assay: Inhibitory potency was measured against human thrombin
Method in brief: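 Purified human thrombin (16 nM final) was assayed chromogenically with S-2302 (300 μM final) in 50 mM Tris-HCl pH 7.5, 150 mM NaCl, 2.5 mM CaCl2, 0.1% PEG 6000 at room temperature. Varying inhibitor concentrations were tested at a substrate level equal to Km, assuming a competitive mechanism, to derive Ki.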

Coagulation factor X = Coagulation factor X (Homo sapiens, UniProt P00742); assay: Inhibitory potency was measured against human coagulation factor X
[1] = Inhibitor plasma concentration was measured in dogs on 10 mg/kg oral dosing after 2 hr administration; uM; assay type: ADME, organism-based, Canis lupus familiaris; design: dose 10 mg/kg, route oral; details: dog
Method in brief: (§1)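 Conscious beagles (10–16 kg) were given 10 mg/kg by oral gavage as homogeneous solutions in aqueous acid (n = 3). Plasma inhibitor concentrations were measured at the stated times by an ex vivo FXa inhibition activity assay. For ester/acid pairs, the value is the total ester plus acid concentration.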

[2] = Inhibitor plasma concentration was measured in dogs on 10 mg/kg oral dosing after 1 hr administration; uM; assay type: ADME, organism-based, Canis lupus familiaris; design: dose 10 mg/kg, route oral; details: dog; method in brief: as §1
[3] = Inhibitor plasma concentration was measured in dogs on 10 mg/kg oral dosing after 4 hr administration; uM; assay type: ADME, organism-based, Canis lupus familiaris; design: dose 10 mg/kg, route oral; details: dog; method in brief: as §1
[4] = Prothrombin time concentration to give a 2-fold extension activity against pooled lyophilized human plasma.; assay type: functional
Method in brief: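 Prothrombin time was measured in pooled lyophilized human plasma with Thromboplastin IS on an automated coagulation analyzer. The value is the inhibitor concentration that doubles PT.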

[5] = plasma concentration was measured against the Nonhuman primates (baboon) using FXa inhibition assay after 2 hr; uM; assay type: ADME, organism-based, Papio
Method in brief: (§2)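 Baboons received a 10 mg/kg oral dose in 1.5% carboxymethylcellulose plus 1% Tween 80 via nasogastric tube (2–4 animals per compound). Plasma inhibitor concentration was determined at the stated times by FXa inhibition assay.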

[6] = plasma concentration was measured against the Nonhuman primates (baboon) using FXa inhibition assay after 6 h; uM; assay type: ADME, organism-based, Papio; method in brief: as §2
[7] = plasma concentration was measured against the Nonhuman primates (baboon) using FXa inhibition assay after 3 hr; uM; assay type: ADME, organism-based, Papio; method in brief: as §2
[8] = plasma concentration was measured against the Nonhuman primates (baboon) using FXa inhibition assay after 1 hr; uM; assay type: ADME, organism-based, Papio; method in brief: as §2
[9] = plasma concentration was measured against the Nonhuman primates (baboon) using FXa inhibition assay after 4 hr; uM; assay type: ADME, organism-based, Papio; method in brief: as §2
[10] = plasma concentration was measured against the Nonhuman primates (cynomolgus monkey) using HPLC after 4 hr; uM
[11] = plasma concentration was measured against the Nonhuman primates (cynomolgus monkey) using HPLC after 3 hr; uM
[12] = plasma concentration was measured against the Nonhuman primates (cynomolgus monkey) using HPLC after 1 hr; uM
[13] = plasma concentration was measured against the Nonhuman primates (cynomolgus monkey) using HPLC after 2 hr; uM

Chain of Coagulation factor X (P00742 41-179 limits assumed): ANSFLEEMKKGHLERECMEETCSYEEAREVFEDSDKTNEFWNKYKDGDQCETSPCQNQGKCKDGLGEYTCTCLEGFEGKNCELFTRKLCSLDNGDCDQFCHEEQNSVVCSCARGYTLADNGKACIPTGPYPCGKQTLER
Chain of Coagulation factor X (P00742 235-488 limits assumed): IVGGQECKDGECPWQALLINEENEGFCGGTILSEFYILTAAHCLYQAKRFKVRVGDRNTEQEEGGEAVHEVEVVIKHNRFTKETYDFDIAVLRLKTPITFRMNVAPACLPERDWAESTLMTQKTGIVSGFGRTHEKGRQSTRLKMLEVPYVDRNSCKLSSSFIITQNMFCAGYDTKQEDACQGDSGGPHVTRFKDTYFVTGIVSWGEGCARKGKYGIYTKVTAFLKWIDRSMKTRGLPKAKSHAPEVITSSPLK

Row | Compound | Ki (Serine protease 1) [nM] | Ki (Prothrombin) [nM] | Ki (Coagulation factor X) [nM] | other results
1 | Cc1c(F)c(Oc2cccc(C(=O)N(C)C)c2)nc(Oc2cc(C(=N)N)ccc2O)c1F | 1100 | 1100 | – | –
2 | N=C(N)c1ccc(Oc2nc(Oc3ccc(C(=N)N)cc3)c(Cl)cc2Cl)cc1 | 2700 | 1400 | 620 | –
3 | Cc1c(F)c(Oc2cccc(CN(C)C)c2)nc(Oc2cccc(C(=N)N)c2)c1F | – | 22000 | 640 | –
4 | CCOC(=O)CN(C)c1c(F)c(Oc2cccc(C3=NCCN3C)c2)nc(Oc2cc(C(=N)N)ccc2O)c1F | 240 | 630 | 0.26 | concentration at 2 h [1]: 200 nM; concentration at 1 h [2]: 200 nM; concentration at 4 h [3]: 100 nM; PT extension [4]: 630 nM
5 | CCOC(=O)[C@@H]1C[C@@H](Oc2c(F)c(Oc3cccc(C4=NCCN4C)c3)nc(Oc3cc(C(=N)N)ccc3O)c2F)CN1 | 330 | 140 | 0.43 | concentration at 2 h [5]: 300 nM; concentration at 6 h [6]: 300 nM; concentration at 2 h [1]: 3400 nM; concentration at 1 h [2]: 3500 nM; concentration at 4 h [3]: 2600 nM; concentration at 3 h [7]: 600 nM; PT extension [4]: 300 nM; concentration at 1 h [8]: 200 nM; concentration at 4 h [9]: 500 nM
6 | CN1CCN=C1c1cccc(Oc2nc(Oc3cc(C(=N)N)ccc3O)c(F)c(O[C@H]3CN[C@H](C(=O)O)C3)c2F)c1 | 310 | 250 | 0.33 | concentration at 2 h [1]: 2200 nM; concentration at 1 h [2]: 3200 nM; concentration at 4 h [3]: 800 nM; PT extension [4]: 670 nM
7 | N=C(N)c1ccc(/C=C2/CCCC/C(=C/c3ccc(C(=N)N)cc3)C2=O)cc1 | 33 | – | 0.66 | –
8 | Cc1c(F)c(Oc2cccc(C(=O)N(C)C)c2)nc(Oc2cc(C(=N)N)ccc2N)c1F | 550 | 2300 | 14 | –
9 | CN(C)C(=O)c1cccc(Oc2nc(Oc3cc(C(=N)N)ccc3O)c(F)c(N(C)CC(=O)O)c2F)c1 | 1100 | 4500 | 0.41 | concentration at 2 h [1]: 400 nM; concentration at 1 h [2]: 300 nM; PT extension [4]: 1000 nM
10 | CN1CCN=C1c1cccc(Oc2nc(Oc3cc(C(=N)N)ccc3O)c(F)c(N(C)CC(=O)O)c2F)c1 [FIDEXABAN] | 280 | 2000 | – | concentration at 4 h [10]: 1200 nM; concentration at 3 h [11]: 700 nM; concentration at 2 h [5]: 600 nM; concentration at 6 h [6]: 1000 nM; concentration at 1 h [12]: 200 nM; concentration at 2 h [1]: 2100 nM; concentration at 1 h [2]: 3000 nM; concentration at 4 h [3]: 700 nM; concentration at 3 h [7]: 900 nM; PT extension [4]: 230 nM; concentration at 1 h [8]: 300 nM; concentration at 4 h [9]: 1100 nM; concentration at 2 h [13]: 500 nM
11 | CCOC(=O)CN1CCC(Oc2c(F)c(Oc3cccc(C4=NCCN4C)c3)nc(Oc3cc(C(=N)N)ccc3O)c2F)CC1 | 300 | 190 | 0.31 | concentration at 2 h [1]: 300 nM; concentration at 1 h [2]: 300 nM; concentration at 4 h [3]: 200 nM; PT extension [4]: 240 nM
12 | CN1CCN=C1c1cccc(Oc2nc(Oc3cc(C(=N)N)ccc3O)c(F)c(OC3CCN(CC(=O)O)CC3)c2F)c1 | 330 | 125 | 0.24 | concentration at 6 h [6]: 700 nM; concentration at 1 h [12]: 100 nM; concentration at 2 h [1]: 3800 nM; concentration at 1 h [2]: 5500 nM; concentration at 4 h [3]: 1200 nM; concentration at 3 h [7]: 100 nM; PT extension [4]: 220 nM; concentration at 1 h [8]: 100 nM; concentration at 4 h [9]: 200 nM
13 | CN(C)C(=O)c1cccc(Oc2nc(Oc3cc(C(=N)N)ccc3O)c(F)c(OC3CCN(CC(=O)O)CC3)c2F)c1 | 770 | 192 | 0.65 | concentration at 2 h [1]: 100 nM; concentration at 1 h [2]: 300 nM; PT extension [4]: 850 nM
14 | COc1ccc(C(=N)N)cc1Oc1nc(Oc2cccc(C(=O)N(C)C)c2)c(F)c(C)c1F | 4300 | > 5000 | 740 | –
15 | CCOC(=O)[C@@H]1C[C@@H](Oc2c(F)c(Oc3cccc(C(=O)N(C)C)c3)nc(Oc3cc(C(=N)N)ccc3O)c2F)CN1 | 740 | 280 | 0.71 | concentration at 2 h [1]: 200 nM; concentration at 1 h [2]: 300 nM; concentration at 4 h [3]: 100 nM; PT extension [4]: 1400 nM

Continued, in another order:

Row | Ki (Serine protease 1) [nM] | Ki (Prothrombin) [nM] | Ki (Coagulation factor X) [nM] | Compound | other results
16 | 2800 | 550 | 400 | N=C(N)c1ccc(Oc2cccc(Oc3ccc(C(=N)N)cc3)n2)cc1 | –
17 | 1900 | 2600 | 160 | Cc1c(F)c(Oc2cccc(C(=N)N)c2)nc(Oc2cccc(N(C)C)c2)c1F | –
18 | > 5000 | > 5000 | 280 | Cc1c(F)c(Oc2cccc(C(=N)N)c2)nc(Oc2cccc(C(N)=O)c2)c1F | –
19 | 810 | 22000 | 13 | Cc1c(F)c(Oc2cccc(C(=N)N)c2)nc(Oc2cccc(C(=N)N)c2)c1F | –
20 | 1200 | 1400 | 26 | N=C(N)c1ccc(O)c(Oc2cc(C(=O)O)cc(Oc3cccc(-n4ccnc4)c3)n2)c1 | –
21 | 220 | 810 | 2.4 | CN1CCN=C1c1cccc(Oc2cc(C(=O)O)cc(Oc3cc(C(=N)N)ccc3O)n2)c1 | –
22 | 300 | 1100 | 3.9 | CN(C)C(=O)c1cccc(Oc2cc(C(=O)O)cc(Oc3cc(C(=N)N)ccc3O)n2)c1 | –
23 | 1100 | 14000 | 53 | N=C(N)c1cccc(Oc2cccc(Oc3cccc(C(=N)N)c3)n2)c1 | –
24 | – | > 5000 | > 5000 | Cc1c(F)c(Oc2ccccc2)nc(Oc2cccc(C(=N)N)c2)c1F | –
25 | 1200 | 37000 | 24 | N=C(N)c1cccc(Oc2nc(Oc3cccc(C(=N)N)c3)c(F)cc2F)c1 | –
26 | 2700 | 15000 | 80 | Cc1c(F)c(Oc2cccc(C(=N)N)c2)nc(Oc2cccc(C(=O)N(C)C)c2)c1F | –
27 | – | – | 1300 | CNC(=O)c1cccc(Oc2nc(Oc3cccc(C(=N)N)c3)c(F)c(C)c2F)c1 | –
28 | 660 | 180 | 9 | Cn1ccnc1-c1cccc(Oc2cc(C(=O)O)cc(Oc3cc(C(=N)N)ccc3O)n2)c1 | –
29 | 2100 | > 5000 | 130 | N=C(N)c1cccc(Oc2nc(Oc3cccc(C(=N)N)c3)c(Cl)cc2Cl)c1 | –
30 | 1900 | 1200 | 130 | N=C(N)c1ccc(Oc2cccc(Oc3cccc(C(=N)N)c3)n2)cc1 | –
31 | 570 | 27000 | 59 | N=C(N)c1cccc(Oc2cc(C(=O)O)cc(Oc3cccc(C(=N)N)c3)n2)c1 | –
32 | 1400 | > 5000 | 85 | N=C(N)c1ccc(O)c(Oc2cc(C(=O)O)cc(Oc3cccc(C4=NCCN4)c3)n2)c1 | –

— ChEMBL document CHEMBL1131090, “Discovery of N-[2-[5-[Amino(imino)methyl]-2-hydroxyphenoxy]-3, 5-difluoro-6-[3-(4, 5-dihydro-1-methyl-1H-imidazol-2-yl)phenoxy]pyridin-4-yl]-N-methylgl y cine (ZK-807834): a potent, selective, and orally active inhibitor of the blood coagulation enzyme factor Xa” (J Med Chem, 1998)
